Test results reported in ChEMBL document CHEMBL1142097, “EthA, a common activator of thiocarbamide-containing drugs acting on different mycobacterial targets” (Antimicrob Agents Chemother, 2007).
≈ marks a conversion by molar mass, not a printed value. Calls of active or inactive are those of the source. The rule behind the calls is not given here.

Columns and labels:
[1] = system: Mycobacterium tuberculosis; assay: Antimycobacterial activity against Mycobacterium bovis BCG NCTC 5692; format: functional; details: Mycobacterium tuberculosis variant bovis BCG
How it was run: (§1)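 Agar MIC on Middlebrook 7H9 or 7H11 with OADC (ADC substituted for isoxyl-type drugs) plus graded drug levels; serial 10-fold dilutions of actively growing culture plated, incubated 37°C for 10–14 days; MIC = lowest concentration blocking 99% of growth. Recombinant Pasteur strains selected with 25 μg/ml kanamycin; ethR::hyg mutant carries a hygromycin-marked transposon in ethR.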

[2] = system: Mycobacterium tuberculosis; assay: Antimycobacterial activity against Mycobacterium bovis BCG NCTC 5692 with ethR-knockout mutant; format: functional, variant bovis BCG; how it was run: as §1
[3] = Antimycobacterial activity against Mycobacterium bovis BCG str. Pasteur 1173P2 overexpressing ethR gene; format: functional; details: Mycobacterium tuberculosis variant bovis BCG; how it was run: as §1
[4] = Antimycobacterial activity against Mycobacterium bovis BCG str. Pasteur 1173P2 overexpressing ethA gene; format: functional; details: Mycobacterium tuberculosis variant bovis BCG; how it was run: as §1
[5] = system: Mycobacterium tuberculosis; assay: Inhibition of mycolic acid synthesis in Mycobacterium bovis BCG NCTC 5692 with ethR-knockout mutant assessed as incorporation of [2-14C]acetate; format: functional, organism-based; details: variant bovis BCG
How it was run: (§2)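 Mid-log cultures in Sauton medium exposed to graded drug concentrations (μg/ml) for 16 h at 37°C, then pulsed with 1 μCi/ml [2-14C]acetate for 8 h at 37°C. Cells PBS-washed, hydrolysed with 15% tetrabutylammonium hydroxide at 100°C overnight, methylated with CH3I in CH2Cl2; fatty and mycolic acid methyl esters resolved by TLC and autoradiographed.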

[6] = system: Mycobacterium tuberculosis; assay: Inhibition of oleic acid synthesis in Mycobacterium bovis BCG NCTC 5692 with ethR-knockout mutant assessed as incorporation of [2-14C]acetate; format: functional, organism-based; details: variant bovis BCG; how it was run: as §2
[7] = system: Mycobacterium tuberculosis; assay: Inhibition of mycolic acid synthesis in Mycobacterium bovis BCG NCTC 5692 assessed as incorporation of [2-14C]acetate; format: functional, organism-based; details: variant bovis BCG; how it was run: as §2
[8] = system: Mycobacterium tuberculosis; assay: Inhibition of oleic acid synthesis in Mycobacterium bovis BCG NCTC 5692 assessed as incorporation of [2-14C]acetate; format: functional, organism-based; details: variant bovis BCG; how it was run: as §2

Row | SMILES | MIC [1] [µg/mL] | MIC [2] [µg/mL] | MIC [3] [µg/mL] | MIC [4] [µg/mL] | Activity [5] | Activity [6] | Activity [7] | Activity [8]
1 | COc1ccc(/C(C)=N/NC(N)=S)cc1 | 2.5 (≈ 11.2 µM) | 0.25 (≈ 1.12 µM) | 0.5 (≈ 2.24 µM) | 0.25 (≈ 1.12 µM) |  |  |  | 
2 | CC(C)CCSc1ccc(NC(=S)Nc2ccc(SCCC(C)C)cc2)cc1 | 25 (≈ 57.8 µM) | 2.5 (≈ 5.78 µM) | 40 (≈ 92.4 µM) | 5 (≈ 11.6 µM) | Active | Active |  | 
3 | CC(=O)Nc1ccc(/C=N/NC(N)=S)cc1 [AMITHIOZONE] | 2.5 (≈ 10.6 µM) | 0.25 (≈ 1.06 µM) | 2.5 (≈ 10.6 µM) | 0.25 (≈ 1.06 µM) | Active |  | Active | inactive
4 | CCc1cc(C(N)=S)ccn1 [ETHIONAMIDE] | 5 (≈ 30.1 µM) | 0.5 (≈ 3.01 µM) | 10 (≈ 60.2 µM) | 0.25 (≈ 1.5 µM) | Active |  |  | 
5 | NC(=S)N/N=C/c1cccnc1 [NICOTHIAZONE] | 25 (≈ 139 µM) | 5 (≈ 27.7 µM) | 75 (≈ 416 µM) | 10 (≈ 55.5 µM) |  |  |  | 
6 | CC(C)CCOc1ccc(NC(=S)Nc2ccc(OCCC(C)C)cc2)cc1 [TIOCARLIDE] | 1 (≈ 2.5 µM) | 0.5 (≈ 1.25 µM) | 0.25 (≈ 0.624 µM) | 0.1 (≈ 0.25 µM) |  | Active | Active | Active
